# Tests used:
# [1] = biological target: T1, 85/88 kDa calcium-independent phospholipase A2 (Homo sapiens) (UniProt O60733); experiment: Inhibition of human recombinant group 6A iPLA2 expressed in Sf9 insect cells at 0.091 mol fraction after 30 mins by Dole assay
# T1 sequence (whole entry): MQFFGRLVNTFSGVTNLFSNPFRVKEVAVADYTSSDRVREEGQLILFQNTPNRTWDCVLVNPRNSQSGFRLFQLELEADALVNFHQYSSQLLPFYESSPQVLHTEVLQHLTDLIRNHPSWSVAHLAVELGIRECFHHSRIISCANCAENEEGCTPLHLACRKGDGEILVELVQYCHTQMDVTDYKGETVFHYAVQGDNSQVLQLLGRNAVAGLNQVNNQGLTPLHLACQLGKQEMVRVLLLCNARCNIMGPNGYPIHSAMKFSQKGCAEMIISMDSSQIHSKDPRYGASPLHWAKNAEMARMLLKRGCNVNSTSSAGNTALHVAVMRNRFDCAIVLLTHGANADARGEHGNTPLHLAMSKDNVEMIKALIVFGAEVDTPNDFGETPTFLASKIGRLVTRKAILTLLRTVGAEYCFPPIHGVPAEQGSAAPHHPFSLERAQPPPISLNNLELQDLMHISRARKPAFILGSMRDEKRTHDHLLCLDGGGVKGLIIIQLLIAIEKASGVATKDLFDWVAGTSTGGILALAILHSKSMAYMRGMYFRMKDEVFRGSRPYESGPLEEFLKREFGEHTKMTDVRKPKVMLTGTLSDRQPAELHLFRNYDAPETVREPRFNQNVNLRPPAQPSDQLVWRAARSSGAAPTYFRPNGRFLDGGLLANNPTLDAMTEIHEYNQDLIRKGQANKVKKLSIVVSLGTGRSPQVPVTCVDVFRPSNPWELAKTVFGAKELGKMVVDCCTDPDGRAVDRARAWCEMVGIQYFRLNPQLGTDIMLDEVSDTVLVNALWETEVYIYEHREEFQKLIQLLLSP
# Outline: (§1)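 Screen at 0.091 mole fraction (mean, SE, n = 3). XI(50), the inhibitor mole fraction giving 50% inhibition, fitted sigmoidally from typically 7 levels between 0.00091 and 0.091.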
# [2] = biological target: T2, Cytosolic phospholipase A2 (Homo sapiens) (UniProt P47712); experiment: Inhibition of human group […] cPLA2 at 0.091 mol fraction after 30 mins by Dole assay
# T2 sequence (whole entry): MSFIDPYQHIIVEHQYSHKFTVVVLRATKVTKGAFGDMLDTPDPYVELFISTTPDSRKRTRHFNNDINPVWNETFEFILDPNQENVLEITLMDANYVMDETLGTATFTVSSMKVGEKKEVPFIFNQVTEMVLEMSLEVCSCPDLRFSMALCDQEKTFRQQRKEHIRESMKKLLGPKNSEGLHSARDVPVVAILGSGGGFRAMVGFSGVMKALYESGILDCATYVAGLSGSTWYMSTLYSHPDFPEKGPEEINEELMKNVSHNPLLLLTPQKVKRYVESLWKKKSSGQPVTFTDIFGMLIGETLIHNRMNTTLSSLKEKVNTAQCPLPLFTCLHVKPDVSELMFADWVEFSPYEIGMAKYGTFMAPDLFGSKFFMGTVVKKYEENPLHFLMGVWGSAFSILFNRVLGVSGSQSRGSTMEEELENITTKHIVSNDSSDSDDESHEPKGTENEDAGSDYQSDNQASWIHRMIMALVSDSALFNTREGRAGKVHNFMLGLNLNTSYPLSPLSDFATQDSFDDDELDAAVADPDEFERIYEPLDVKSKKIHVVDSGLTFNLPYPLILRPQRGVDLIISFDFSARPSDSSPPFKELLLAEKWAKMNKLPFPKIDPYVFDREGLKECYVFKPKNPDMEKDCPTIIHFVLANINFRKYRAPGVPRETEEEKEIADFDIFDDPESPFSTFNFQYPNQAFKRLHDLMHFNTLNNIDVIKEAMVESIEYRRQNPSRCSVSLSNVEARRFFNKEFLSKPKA
# Outline: (§2)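 Screened at 0.091 mole fraction (mean, SE, n = 3). XI(50) from % inhibition vs inhibitor mole fraction, typically 7 levels 0.00091–0.091, fitted by symmetrical sigmoidal non-linear regression.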
# [3] = biological target: T3, Phospholipase A2 group V (Homo sapiens) (UniProt P39877); experiment: Inhibition of human group 5 sPLA2 at 0.091 mol fraction after 30 mins
# T3 sequence (whole entry): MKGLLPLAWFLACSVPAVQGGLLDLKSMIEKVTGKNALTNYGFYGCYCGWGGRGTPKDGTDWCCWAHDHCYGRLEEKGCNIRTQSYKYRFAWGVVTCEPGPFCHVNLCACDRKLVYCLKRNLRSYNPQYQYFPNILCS
# Outline: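 Inhibitor screened at 0.091 mole fraction of the micelle interface. Average percent inhibition reported (standard error, n = 3); 25% or less inhibition taken as none.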
# Homo sapiens [4] = species: Homo sapiens; experiment: Selectivity ratio for inhibition of human recombinant group 6A iPLA2 over inhibition of human group […] cPLA2
# Outline: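 Ratio derived from XI(50) values for the two enzymes, using the modified Dole assay with 14C-labelled PAPC in Triton X-100 mixed micelles. GVIA iPLA2: 400 μM Triton X-100, 98.3 μM PAPC, 1.7 μM 14C-PAPC, 100 mM HEPES pH 7.5, 2 mM ATP, 4 mM DTT. GIVA cPLA2: 400 μM Triton X-100, 97 μM PAPC, 1.8 μM 14C-PAPC, 3 μM PIP2, 100 mM HEPES pH 7.5, 90 μM CaCl2, 2 mM DTT, 0.1 mg/ml BSA. XI(50) comes from a sigmoidal fit of % inhibition versus log mole fraction (typically 7 points, 0.00091–0.091).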
# Homo sapiens [5] = species: Homo sapiens; experiment: Selectivity ratio for inhibition of human recombinant group 6A iPLA2 over inhibition of human group 5 sPLA2
# [6] = biological target: T1, 85/88 kDa calcium-independent phospholipase A2 (Homo sapiens); experiment: Inhibition of human recombinant group 6A iPLA2 expressed in Sf9 insect cells after 30 mins by Dole assay; outline: as §1
# [7] = biological target: T2, Cytosolic phospholipase A2 (Homo sapiens); experiment: Inhibition of human group […] cPLA2 after 30 mins by Dole assay; outline: as §2
inhibition [1],inhibition [2],inhibition [3],XI50 (mole fraction) [6],XI50 (mole fraction) [7],Structure (SMILES),Ratio (Homo sapiens [4]),Ratio (Homo sapiens [5])
96%,59%,,0.0313,,O=C(/C=C/C=C/c1ccccc1)C(F)(F)C(F)(F)F,,
99.7%,55.8%,46.3%,0.001,,O=C(CCCCc1ccc2ccccc2c1)C(F)(F)C(F)(F)C(F)(F)F,,
99.8%,77.1%,58.4%,0.0006,,O=C(CCCCc1ccc2ccccc2c1)C(F)(F)C(F)(F)F,,
97%,82%,65.8%,0.0258,,OC(CCCCc1ccccc1)C(F)(F)C(F)(F)C(F)(F)F (stereo unspecified),,
94.3%,44.8%,67.3%,0.039,,OC(CCCCc1ccccc1)C(F)(F)C(F)(F)F (stereo unspecified),,
98.4%,,,0.003,,O=C(CCCCCc1ccccc1)C(F)(F)C(F)(F)C(F)(F)F,,
95.8%,43.7%,76.9%,0.0136,,CCCCCCOc1ccc(CCCCC(=O)C(F)(F)C(F)(F)C(F)(F)F)cc1,,
98.3%,76.1%,71.7%,0.0084,,CCCCCCOc1ccc(CCCCC(=O)C(F)(F)C(F)(F)F)cc1,,
100%,79.9%,36.1%,0.0005,,O=C(C(F)CCCc1ccccc1)C(F)(F)C(F)(F)C(F)(F)F (stereo unspecified),76,> 180
,,,0.0014,,O=C(CCCCc1ccccc1)C(F)(F)C(F)(F)F,,
80.6%,57%,33.9%,0.0574,,CCCCCCCC/C=C\CCCCCCCC(=O)C(F)(F)C(F)(F)C(F)(F)F,,
99.4%,32.6%,61.8%,0.0022,,O=C(CCCCc1ccccc1)C(F)(F)C(F)(F)C(F)(F)F,,
96.4%,,76.9%,0.0066,,O=C(/C=C/c1ccccc1)C(F)(F)C(F)(F)F,,
99.4%,88.8%,63%,0.0024,,CCCCCCCCc1ccc(OCCCC(=O)C(F)(F)C(F)(F)F)cc1,,
99.1%,,,0.0036,,O=C(CCCOc1ccccc1)C(F)(F)C(F)(F)F,,
100%,68.4%,39.1%,0.0005,,O=C(C(F)CCCc1ccccc1)C(F)(F)C(F)(F)F (stereo unspecified),,
98.8%,66%,,0.0013,,O=C(C(F)CCCCc1ccccc1)C(F)(F)F (stereo unspecified),,
99.4%,91.5%,61.4%,0.0029,0.022,CCCCCCCCc1ccc(OCCCC(=O)C(F)(F)F)cc1,,
97.6%,52.1%,,0.0025,,O=C(C(F)CCCc1ccccc1)C(F)(F)F (stereo unspecified),,
95.5%,41.4%,67%,0.0192,,CCCCCCCC/C=C\CCCCCCCC(=O)C(F)(F)C(F)(F)F,,

Structure (SMILES),inhibition [1],inhibition [2],inhibition [3],XI50 (mole fraction) [6],XI50 (mole fraction) [7],Ratio (Homo sapiens [4]),Ratio (Homo sapiens [5])
O=C(CCCCc1ccc2ccccc2c1)C(F)(F)F,99.9%,80.8%,36.8%,0.0002,,195,> 455
O=Cc1ccc(CCCCC(=O)C(F)(F)C(F)(F)F)o1,84.4%,,41.9%,0.0262,,,

# From ChEMBL document CHEMBL1157935, “Potent and selective fluoroketone inhibitors of group VIA calcium-independent phospholipase A2” (J Med Chem, 2010)
